# Measurements as given in ChEMBL document CHEMBL4043106, “Selective opioid growth factor receptor antagonists based on a stilbene isostere” (Bioorg Med Chem, 2017).
# The source made the active and inactive calls. The calls are words filed in the database; no cut-off is given here.
# How the values were obtained:
# [1] = target: T1, Mu-type opioid receptor (Homo sapiens, UniProt P35372); assay: Agonist activity at mu opioid receptor (unknown origin) up to 10 uM by GTPgammaS functional assay
# How it was run: (§1)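 GTPγS functional assay at KOR, DOR and MOR, run in both agonist and antagonist modes, with test concentrations up to 10 μM.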
# [2] = target: T2, Kappa-type opioid receptor (Homo sapiens, UniProt P41145); assay: Agonist activity at kappa opioid receptor (unknown origin) up to 10 uM by GTPgammaS functional assay; how it was run: as §1
# [3] = target: Delta-type opioid receptor (Homo sapiens) (UniProt P41143); assay: Agonist activity at delta opioid receptor (unknown origin) up to 10 uM by GTPgammaS functional assay; how it was run: as §1
# [4] = target: Delta-type opioid receptor (Homo sapiens) (UniProt P41143); assay: Antagonist activity at delta opioid receptor (unknown origin) up to 10 uM by GTPgammaS functional assay; how it was run: as §1
# [5] = target: T1, Mu-type opioid receptor; assay: Agonist activity at human mu opioid receptor assessed as beta-arrestin recruitment up to 5 uM after 180 mins by chemiluminescence assay
# How it was run: (§2)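 Commercial β-arrestin kit using cells transfected with human MOR, DOR or KOR. Cells plated and held 48 h at 37°C in 5% CO2. Compound added for 180 min at 37°C, starting at 5 μM with 1:3 serial dilutions. Reference agonists were DADLE (DOR), Met5-enkephalin (MOR) and dynorphin A (KOR). Detection reagent then added for 1 h at room temperature in the dark; chemiluminescence read.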
# [6] = target: T3, Opioid growth factor receptor (Homo sapiens) (UniProt Q9NZT2); assay: Antagonist activity at OGFR in human SKOV3 cells assessed as increase in cell growth at 10 uM after 24 hrs by hemacytometric method; assay type: cell-based
# T3 sequence (whole entry): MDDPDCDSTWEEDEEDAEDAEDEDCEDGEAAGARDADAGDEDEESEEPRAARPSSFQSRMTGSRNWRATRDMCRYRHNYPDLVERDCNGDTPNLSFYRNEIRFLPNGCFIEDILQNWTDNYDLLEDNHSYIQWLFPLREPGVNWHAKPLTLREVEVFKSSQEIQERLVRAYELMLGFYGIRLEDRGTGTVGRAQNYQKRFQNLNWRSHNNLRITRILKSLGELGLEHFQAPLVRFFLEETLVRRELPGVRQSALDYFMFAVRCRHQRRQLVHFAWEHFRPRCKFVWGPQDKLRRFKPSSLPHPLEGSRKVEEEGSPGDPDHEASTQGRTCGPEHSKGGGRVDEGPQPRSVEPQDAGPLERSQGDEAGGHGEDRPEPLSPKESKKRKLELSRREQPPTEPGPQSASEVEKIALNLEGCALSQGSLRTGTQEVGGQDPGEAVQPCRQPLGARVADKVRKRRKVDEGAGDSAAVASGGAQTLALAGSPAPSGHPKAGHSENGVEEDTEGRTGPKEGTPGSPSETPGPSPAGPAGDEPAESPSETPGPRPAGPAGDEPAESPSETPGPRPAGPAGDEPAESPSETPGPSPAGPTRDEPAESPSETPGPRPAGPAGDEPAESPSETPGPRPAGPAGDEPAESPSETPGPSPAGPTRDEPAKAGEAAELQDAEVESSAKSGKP
# How it was run: (§3)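 SKOV-3 ovarian cancer cells in RPMI 1640 with 10% fetal calf serum and antibiotics at 37°C, 5% CO2. Seeded at 20,000 cells/well and counted after 24 h for time 0. Compound or sterile water given either continuously (24 h daily) or pulsed for 6 h every 48 h. Cells counted at 96 and 120 h; concentration series used for the dose-response.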
# [7] = species on record: Chlorocebus aethiops; assay: Antagonist activity at OGFR in African green monkey COS7 cells harboring OGF assessed as increase in cell growth at 1 uM after 72 hrs by hemacytometric method
# How it was run: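 COS-7 cells grown in DMEM with 10% fetal calf serum and antibiotics at 37°C, 5% CO2. Seeded at 20,000 cells/well and counted 24 h later as time 0. Treated with 1 μM compound or sterile water vehicle; growth counted at 72 h.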
# [8] = target: T1, Mu-type opioid receptor; assay: Antagonist activity at mu opioid receptor (unknown origin) up to 10 uM by GTPgammaS functional assay; how it was run: as §1
# [9] = target: T2, Kappa-type opioid receptor; assay: Antagonist activity at kappa opioid receptor (unknown origin) up to 10 uM by GTPgammaS functional assay; how it was run: as §1
# [10] = target: Delta-type opioid receptor (Homo sapiens) (UniProt P41143); assay: Agonist activity at human delta opioid receptor assessed as beta-arrestin recruitment up to 5 uM after 180 mins by chemiluminescence assay; how it was run: as §2
# [11] = target: T2, Kappa-type opioid receptor; assay: Agonist activity at human kappa opioid receptor assessed as beta-arrestin recruitment up to 5 uM after 180 mins by chemiluminescence assay; details: 3 h; how it was run: as §2
# [12] = target: T3, Opioid growth factor receptor (Homo sapiens); assay: Antagonist activity at OGFR in human SKOV3 cells assessed as cell growth inhibition at 10 uM treated as pulsed dose of 6 hrs every other day by hemacytometric method; assay type: cell-based; how it was run: as §3
# [13] = target: T3, Opioid growth factor receptor (Homo sapiens); assay: Antagonist activity at OGFR in human SKOV3 cells assessed as cell growth inhibition at 5 to 10 uM treated as pulsed dose of 6 hrs every other day measured at 120 hrs post dose by hemacytometric method; assay type: cell-based; how it was run: as §3
# [14] = target: T3, Opioid growth factor receptor (Homo sapiens); assay: Antagonist activity at OGFR in human SKOV3 cells assessed as increase in cell growth at 0.1 to 10 uM treated continuously for 24 hrs measured at 120 hrs post dose by hemacytometric method; assay type: cell-based; how it was run: as §3
# [15] = species on record: Chlorocebus aethiops; assay: Antagonist activity at OGFR in African green monkey COS7 cells harboring OGF assessed as increase in cell growth at 1 uM after 72 hrs by BrdU incorporation assay
# How it was run: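 COS-7 cells on coverslips exposed to compound (1 μM) for 24 h. BrdU added in fresh DMEM for 3 h, then cells stained with DAPI counterstain. At least 100 cells per treatment scored blind for BrdU incorporation; growth evaluated at 72 h.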
# [16] = target: T3, Opioid growth factor receptor (Homo sapiens); assay: Antagonist activity at OGFR in human SKOV3 cells assessed as cell growth inhibition at 10 uM treated as pulsed dose of 6 hrs every other day measured at 120 hrs post dose by hemacytometric method; assay type: cell-based; how it was run: as §3
# T1 sequence (P35372 whole entry): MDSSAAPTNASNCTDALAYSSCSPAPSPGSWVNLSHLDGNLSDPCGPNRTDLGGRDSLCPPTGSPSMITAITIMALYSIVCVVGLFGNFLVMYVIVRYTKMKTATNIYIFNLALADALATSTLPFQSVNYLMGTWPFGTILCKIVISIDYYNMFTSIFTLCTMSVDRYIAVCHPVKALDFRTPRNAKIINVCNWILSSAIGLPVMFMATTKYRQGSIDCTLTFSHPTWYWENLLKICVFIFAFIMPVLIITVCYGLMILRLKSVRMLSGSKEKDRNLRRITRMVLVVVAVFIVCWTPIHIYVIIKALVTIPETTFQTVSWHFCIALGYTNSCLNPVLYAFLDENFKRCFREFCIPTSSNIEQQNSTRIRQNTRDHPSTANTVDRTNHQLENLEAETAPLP
# Delta-type opioid receptor (Homo sapiens), sequence (P41143 whole entry): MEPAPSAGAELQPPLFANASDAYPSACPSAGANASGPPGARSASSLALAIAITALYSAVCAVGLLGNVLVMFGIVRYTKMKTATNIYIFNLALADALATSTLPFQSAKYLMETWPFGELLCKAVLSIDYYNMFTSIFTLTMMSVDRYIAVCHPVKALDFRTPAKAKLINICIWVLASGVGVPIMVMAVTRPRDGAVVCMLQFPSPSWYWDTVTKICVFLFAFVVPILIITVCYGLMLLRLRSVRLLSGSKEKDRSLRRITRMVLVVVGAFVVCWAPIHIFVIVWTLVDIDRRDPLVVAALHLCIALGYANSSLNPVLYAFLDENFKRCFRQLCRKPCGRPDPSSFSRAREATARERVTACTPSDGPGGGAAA
# T2 sequence (P41145 whole entry): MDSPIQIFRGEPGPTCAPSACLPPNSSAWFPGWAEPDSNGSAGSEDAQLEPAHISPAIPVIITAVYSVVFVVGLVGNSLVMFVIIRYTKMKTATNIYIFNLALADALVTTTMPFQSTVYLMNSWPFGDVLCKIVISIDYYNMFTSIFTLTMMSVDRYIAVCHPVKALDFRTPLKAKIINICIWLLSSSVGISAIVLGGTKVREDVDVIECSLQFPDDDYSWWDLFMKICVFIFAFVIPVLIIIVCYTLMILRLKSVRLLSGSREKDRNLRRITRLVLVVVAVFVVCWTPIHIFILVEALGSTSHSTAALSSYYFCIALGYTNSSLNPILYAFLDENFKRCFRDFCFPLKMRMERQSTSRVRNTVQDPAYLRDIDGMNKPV
SMILES,Activity [1],Activity [2],Activity [3],inhibition [4],Activity [5],inhibition [6],Cell growth increase (active/not active) [7],inhibition (INH) [8],inhibition [9],Activity [10],Activity [11],growth inhibition (GI) [12],growth inhibition (GI) [13],inhibition [14],inhibition [15],growth inhibition (GI) [16]
COc1cc(NC(=O)c2ccc(O)c(O)c2CC=C(C)C)c(C/C=C(\C)CCC=C(C)C)c(OC)c1,inactive,Not Active,inactive,inactive,inactive,Active,Active,Not Active,inactive,inactive,Not Active,Active,–,–,–,–
COc1cc(NC(=O)c2cc(O)c(O)c(CC=C(C)C)c2)c(C/C=C(\C)CCC=C(C)C)c(OC)c1,inactive,Not Active,inactive,inactive,inactive,–,Active,Not Active,inactive,inactive,Not Active,–,–,–,–,–
O=C1CC[C@@]2(O)[C@H]3Cc4ccc(O)c5c4[C@@]2(CCN3CC2CC2)[C@H]1O5,–,–,–,–,–,–,Active,–,–,–,–,Active,–,–,–,–
COc1cc(/C=C/c2cc(O)c(O)c(CC=C(C)C)c2)c(C/C=C(\C)CCC=C(C)C)c(OC)c1,–,–,–,–,–,–,inactive,–,–,–,–,–,–,–,–,–
COc1cc(/C=C/c2ccc(O)c(O)c2CC=C(C)C)c(C/C=C(\C)CCC=C(C)C)c(OC)c1,–,–,–,–,–,–,Active,–,–,–,–,–,–,–,–,–
COc1cc(OC)c(C/C=C(\C)CCC=C(C)C)c(C(=O)Nc2cc(O)c(O)c(CC=C(C)C)c2)c1,inactive,Not Active,inactive,inactive,inactive,Active,–,Not Active,inactive,inactive,Not Active,Active,Active,Active,Active,–
COc1cc(OC)c(C/C=C(\C)CCC=C(C)C)c(C(=O)Nc2ccc(O)c(O)c2CC=C(C)C)c1,inactive,Not Active,inactive,inactive,inactive,Active,–,Not Active,inactive,inactive,Not Active,Active,–,–,inactive,Active
